This note sets out measurements from ChEMBL document CHEMBL4819012, “Discovery of novel 2-aryl-3-sulfonamido-pyridines (HoAns) as microtubule polymerization inhibitors with potent antitumor activities” (Eur J Med Chem, 2021).

Calls of active or inactive are those of the source. The rule behind the calls is not given here.

Data set [1] concerns RKO. The experiment in a line: Induction of apoptosis in human RKO cells assessed as viable cells at 1 uM measured after 24 hrs by PI/Annexin V staining based flow cytometry assay (reference value: 96.6%). In kind it is functional. Conditions: read-out: Activity. (In general: In flow cytometry, cells or beads pass a laser one at a time.)
In data set [2] the target is T1, Tubulin (Homo sapiens) (UniProt P68371+Q9H4B7+P0DPH7+P68366+Q13509+Q71U36+P04350+Q3ZCM7+P07437+P68363+Q9BQE3+Q6PEY2+Q13885+Q9BVA1+Q9BUF5). The experiment in a line: Inhibition of tubulin polymerization in human RKO cells assessed as fragmentation of microtubule at 1 uM measured 24 hrs by DAPI staining based immunoflourescence assay. In kind it is cell-based. Put shortly:
(§1)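 RKO cells on coverslips (2.5×10^5 per well) incubated overnight, then treated for 24 h at 0.5 or 1 μM, DMSO, or 1 μM comparators. Fixed in cold methanol 10 min, permeabilized with 0.25% Triton X-100, blocked in 1% BSA at 4 °C overnight. Stained with anti-β-tubulin (1:100, 2 h RT) and Alexa Fluor 594 secondary (1:500, 1 h), nuclei with DAPI; imaged by fluorescence microscopy.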

Data set [3] relates to SW480. The experiment in a line: Antiproliferative activity against human SW480 cells assessed as cell viability measured after 72 hrs by MTS method. It counts as functional, cell-based. Conditions: SW480, 72 h. Put shortly:
(§2)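 Log-phase cells plated at 5×10^3–6×10^3 per well for 24 h, then given graded compound concentrations in fresh medium for 72 h, five replicate wells. Medium replaced with medium containing 10% MTS, 30 min or more at 37 °C in dark; OD 490 nm read. IC50 by nonlinear regression; mean ± SD of at least three experiments.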

For data set [4], the system named is SK-BR-3. The experiment in a line: Antiproliferative activity against human SK-BR-3 cells assessed as cell viability measured after 72 hrs by MTS method. It counts as functional, cell-based. As to conditions: SK-BR-3, 72 h. Put shortly:
as §2

For data set [5], the system named is RKO. The experiment in a line: Induction of apoptosis in human RKO cells assessed as increase in ROS levels at 0.5 uM measured after 24 hrs by DCFH-DA staining based flow cytometry method relative to control. It counts as functional. Put shortly:
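Cells at 5×10^5 per well exposed to 0.25 or 0.5 µM for 24 h, then loaded with 5 µM DCFH-DA in serum-free medium 30 min at 37 °C; washed, harvested, read by flow cytometry (ex 488/em 525 nm). ROS given as ratio of treated to control; at least three experiments.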

The subject of data set [6] is HUVEC. The data set is described as follows: Anti-vascular activity against human HUVEC cells assessed as wound closure at 1 uM measured after 24 hrs by wound closure assay (reference value: 71.8%). It counts as functional.
The test system of data set [7] is SW-620. The experiment in a line: Induction of cell cycle arrest in human SW-620 cells assessed as accumulation of cells in G2 phase at 1 uM measured after 24 hrs by PI staining based flow cytometry method (reference value: 13.83%). It counts as functional.
Data set [8] concerns SW-620. The data set is described as follows: Induction of apoptosis in human SW-620 cells assessed as increase in cleaved PARP levels at 0.5 to 1 uM measured after 24 hrs by western blot assay. In kind it is functional, cell-based. As to conditions: dose 0.5-1 µM. Put shortly: (§3)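 RKO or SW620 cells at 4×10^5–5×10^5 per well treated with 0.5 and 1 µM for 24 h; lysed in SDS loading buffer, boiled, SDS-PAGE, PVDF transfer; probed with anti-Bax or anti-cleaved PARP (1:1000) overnight at 4 °C, HRP secondary, ECL detection; β-actin control.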
(In general: In western blotting, separated proteins are transferred to a membrane and probed.)

For data set [9], the system named is RKO. The experiment in a line: Induction of apoptosis in human RKO cells assessed as late apoptotic cells at 1 uM measured after 24 hrs by PI/Annexin V staining based flow cytometry assay (reference value: 0.81%). It counts as functional.
For data set [10], the system named is PANC-1. The data set is described as follows: Induction of cell cycle arrest in human PANC-1 cells assessed as accumulation of cells in G2 phase at 1 uM measured after 24 hrs by PI staining based flow cytometry method (reference value: 3.63%). It counts as functional.
Data set [11] deals with BT-474. The experiment in a line: Antiproliferative activity against human BT-474 cells assessed as cell viability measured after 72 hrs by MTS method. Conditions: BT-474, 72 h. In kind it is functional, cell-based. Put shortly: as §2
(Tetrazolium dyes change colour on reduction, which living cells bring about.)

In data set [12] the test system is SW-620. The experiment in a line: Induction of cell cycle arrest in human SW-620 cells assessed as accumulation of cells in S phase at 1 uM measured after 24 hrs by PI staining based flow cytometry method (reference value: 46.12%). It counts as functional.
For data set [13], the species on record is Sus scrofa. The data set is described as follows: Inhibition of pig tubulin polymerization at 10 uM measured every minute for 60 mins by microplate reader method. Put shortly: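 Kit assay with porcine tubulin (>97% pure) at 4 mg/mL in PIPES 80 mM, MgCl2 2 mM, EGTA 0.5 mM, pH 6.9, with GTP. Compound at 10 μM final (from 100 μM working solution) preincubated 5 min at 37 °C in a prewarmed plate before cold tubulin mix is added. A340 read every minute for 60 min at 37 °C.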

The subject of data set [14] is PANC-1. The experiment in a line: Induction of cell cycle arrest in human PANC-1 cells assessed as accumulation of cells in G1 phase at 1 uM measured after 24 hrs by PI staining based flow cytometry method (reference value: 31.35%). It counts as functional.
The subject of data set [15] is PANC-1. The data set is described as follows: Induction of cell cycle arrest in human PANC-1 cells assessed as accumulation of cells in S phase at 1 uM measured after 24 hrs by PI staining based flow cytometry method (reference value: 65%). It counts as functional.
The nature of data set [16]: Antiproliferative activity against human HCCLM3 cells assessed as cell viability measured after 72 hrs by MTS method. In kind it is functional, cell-based. Conditions: HCCLM3, 72 h. Put shortly: as §2
In data set [17] the test system is RKO. The experiment in a line: Induction of cell cycle arrest in human RKO cells assessed as accumulation of cells in S phase at 1 uM measured after 24 hrs by PI staining based flow cytometry method (reference value: 49.66%). In kind it is functional.
Data set [18] addresses T1, Tubulin (Homo sapiens). The experiment in a line: Inhibition of tubulin polymerization in human RKO cells assessed as morphology changed to fusiform at 1 uM measured 24 hrs by DAPI staining based immunoflourescence assay. As to conditions: in the assay text read “changed to round from fusiform” for “changed to fusiform”. It counts as cell-based. Put shortly: as §1
Data set [19] relates to PANC-1. The experiment in a line: Antiproliferative activity against human PANC-1 cells assessed as cell viability measured after 72 hrs by MTS method. As to conditions: PANC-1, 72 h. In kind it is functional, cell-based. Put shortly:
as §2

Data set [20] concerns SW-620. The data set is described as follows: Induction of cell cycle arrest in human SW-620 cells assessed as accumulation of cells in G1 phase at 1 uM measured after 24 hrs by PI staining based flow cytometry method (reference value: 40.06%). It counts as functional.
Data set [21] can be described thus: Toxicity against Athymic nude mouse xenografted with SW-620 cells assessed as changes in body weight at 25 mg/kg per two days, po measured after 20 days. In kind it is organism-based. As to conditions: in vivo, 480 h, time 20 day. Put shortly: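 Nude mice given 5×10^6 SW620 cells s.c. into the right armpit; at ~100 mm³ randomized (n = 6). Dosed orally at 25 mg/kg every 2 days in DMSO:corn oil 1:9 (100 μL) for 20 days; vehicle controls dosed on the same schedule. Body weight recorded every 2 days.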

The test system of data set [22] is RKO. The experiment in a line: Induction of apoptosis in human RKO cells assessed as increase in Bax expression at 0.5 to 1 uM measured after 24 hrs by western blot assay. It counts as functional, cell-based. As to conditions: dose 0.5-1 µM. Put shortly: as §3
The test system of data set [23] is SW-620. The experiment in a line: Antiproliferative activity against human SW-620 cells assessed as cell viability measured after 72 hrs by MTS method. In kind it is functional, cell-based. Conditions: SW-620, 72 h. Put shortly: as §2

Broadly, the IC50 is the concentration that gives 50% inhibition. With `COc1ccc(S(=O)(=O)Nc2cccnc2-c2ccc(C#N)c(F)c2)cc1`, the viability at 1 µM in [1] worked out at 61%. Further, the inhibition result in data set [2], in data set [13] and in data set [18] was “Active” in each case. For the same molecule, the IC50 in data set [3] came to 338 nM; in data set [4], 431 nM; in [11], 1190 nM; in data set [16], 963 nM; in data set [19], 729 nM; in [23], 673 nM. For the same molecule, in data set [5], the “fold change (FC)” value is given as 1.5. Besides, the Activity was 20.1% in data set [6]; 76.28% in data set [7]; 1.52% in data set [9]; 28.01% in data set [10]; 15.67% in data set [12]; 2.04% in data set [14]. The Activity was 40.54% in data set [15], 43.49% in data set [17], 8.05% in data set [20] and “Non-Toxic” in data set [21]. Also, the result in data set [8] and in data set [22] was Active.
For the molecule `COc1ccc(S(=O)(=O)Nc2cccnc2Nc2ccc(O)cc2)cc1` [ABT-751], the viability at 1 µM in [1] came out at 88.4%. Further, the inhibition entry in data set [2], in [13] and in data set [18] was “Active” in each case. For the same molecule, the IC50 was determined as 3420 nM in data set [3]; 143 nM in data set [4]; 8390 nM in [11]; 671 nM in [16]; 837 nM in [19]; 2790 nM in data set [23]. The “fold change (FC)” value in data set [5] was found to be 2. For the same molecule, the Activity in data set [6] worked out at 18%; in [7], 17.69%; in data set [9] it was 1.31%; in data set [10] it was 64.83%; in data set [12] it was 44.45%; in [14], 31.44%. Further, the Activity is listed as 33.13% in data set [15], 46.23% in [17], 37.86% in data set [20] and “Non-Toxic” in data set [21]. Moreover, the outcome in [8] and in [22] was Active.
